According to PMC10405366 (Molecular pharmaceutics, 2023):

What was measured:
OVCAR8 = assay: Cell viability assay; assay type: cell-based, human
Summary of the method: (§1)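 RPMI1640 (OVCAR3, OVCAR4, MDA-MB-435) or DMEM (OVCAR8, MDA-MB-231) was used, with 10% FBS and penicillin/streptomycin. Cells were STR-validated and kept below 20 passages. Cells were plated at 5000 per well overnight, then given test compound at final 0.95–250 nM (nine levels, 0.5% DMSO) for 72 h at 37 °C. Viability was read by CellTiter-Blue absorbance, and IC50 was taken relative to DMSO. Paclitaxel (0.39–100 nM) was the control, with three biological replicates.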

OVCAR4 [1] = assay: 2D foci assay; assay type: cell-based, human; details: OVCAR4, 50 nM for 8 h, two weeks colony formation, relative to vehicle
Summary of the method: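 Cells were seeded at 200 per 60 mm dish and left to attach overnight. They were then exposed for 8 h to test compound (50 nM), DMSO vehicle or paclitaxel (10 nM). Medium was replaced and cells grew drug-free for about two weeks (15 days). Colonies were fixed in 4% paraformaldehyde, stained with 0.05% crystal violet, imaged and counted. There were three biological replicates, compared with vehicle by Dunnett's test.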

[2] = tested on: OVCAR8-RFP cells xenografted IP; assay: OVCAR8-RFP IP xenograft; assay type: in vivo, mouse
[3] = Mouse pharmacokinetics, plasma LC-MS/MS; assay type: in vivo; details: female C57BL/6 mice
OVCAR3 = assay: Cell viability assay; assay type: cell-based, human; details: OVCAR3
Summary of the method: as §1

[4] = tested on: female athymic nude (nu/nu) mice; assay: 14 day tolerability study, IP every 2 days; assay type: in vivo, mouse
Summary of the method: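 Female athymic nude mice (CrTac:NCr-Foxn1nu, 7–8 weeks) were randomized, n = 5 per group. Parent compound was given at 0.1, 0.25, 0.5 or 1.0 mg/kg, or the succinate at molar-equivalent 0.114, 0.285, 0.570 or 1.14 mg/kg. Vehicle was Tween80:Captex200:0.9% saline (8:2:90 v/v). Dosing was IP every 2 days for 14 days. Body weight was recorded every 2 days before dosing, and gross necropsy plus H&E histopathology were done.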

OVCAR4 [5] = assay: Cell viability assay; assay type: cell-based, human
Summary of the method: as §1

[6] = Stability in mouse plasma lithium heparin and QC extracts; assay type: in vitro ADME
[7] = Stability in Tween80:Captex200P:0.9% saline formulation; assay type: physicochemical
Summary of the method: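 The dried succinate was taken up in Tween 80:Captex 200P at 1 mg/mL. It was vortexed 30 s, sonicated 30 min and shaken about 16 h at 100 rpm at room temperature. It was then diluted in 0.9% saline to 0.1 mg/mL and serially diluted to 0.05 and 0.025 mg/mL. At 0, 1 and 4 h, aliquots were diluted 20-fold in acetone, with storage at 4 °C in between. Analysis was by UPLC-PDA-HRMS against acetone standards.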

[8] = cited from earlier work

Structure (SMILES): CN1C(=O)[C@]23SS[C@@]1(C)C(=O)N2[C@H]1Nc2ccccc2[C@@]1([C@@]12c4ccccc4N[C@@H]1N1C(=O)[C@@]4(C)SS[C@]1(C(=O)N4C)[C@H]2O)[C@@H]3O [verticillin A]
- cytotoxic activity (OVCAR8): nanomolar cytotoxic activity
- foci formation (OVCAR4 [1]): completely abrogated foci formation
- liver and organ gross morphology ([2]; 0.25 mg/kg in DMSO twice weekly for four weeks): did not demonstrate changes in liver morphology
- tumor burden ([2]; 0.25 mg/kg twice weekly for four weeks, compared to DMSO): reduced
- plasma concentration ([3]; IP 0.25 mg/kg, most results just above the lower limit): 1 to 1000 nM
- plasma concentration ([3]; IV 0.25 mg/kg, most results just above the lower limit): 1 to 1000 nM
- plasma concentration ([3]; oral gavage 2.5 mg/kg, linear range 1–1000 nM): BLOQ
- cytotoxic activity (OVCAR3): pronounced cytotoxic activities
- early removal of mice ([4]; 0.5 mg/kg IP every 2 days): 13 day of treatment
- early removal of mice ([4]; 1.0 mg/kg IP every 2 days): 8 days of treatment
- maximal tolerated IP dose ([4]; IP every 2 days, 14 days, female athymic nude mice): 0.25 mg/kg
- tolerability ([4]; two higher dose levels, 0.5 and 1.0 mg/kg IP every 2 days): poorly tolerated
- tolerability ([4]; two lower dose levels, 0.100 and 0.250 mg/kg IP every 2 days, 14 days): well tolerated
- cytotoxic activity (OVCAR4 [5]): nanomolar cytotoxic activity

Structure (SMILES): CN1C(=O)[C@]23SS[C@@]1(C)C(=O)N2[C@H]1Nc2ccccc2[C@@]1([C@@]12c4ccccc4N[C@@H]1N1C(=O)[C@]4(C)SS[C@]1(C(=O)N4C)[C@H]2OC(=O)CCC(=O)O)[C@@H]3O [verticillin A succinate]
- foci formation (OVCAR4 [1]): completely abrogated foci formation
- stability in mouse plasma lithium heparin [6]: poor stability
- stability of QC extracts ([6]; 4 °C autosampler, after approximately 19 h): not stable
- verticillin A succinate levels in formulation ([7]; 4 h after preparation, stored at 4 °C): below the detection limit (BDL) or NF
- stability in formulation ([7]; Tween80:Captex200P:0.9% saline, 0.1, 0.05 and 0.025 mg/mL, degrades almost immediately to verticillin A): not stable
- verticillin A succinate levels in formulation ([7]; immediately after preparation, all concentration levels tested): below the quantitation limit (BQL) or not found/detected (NF)
- plasma concentration ([3]; IV 0.285 mg/kg, initial PK time points): < 3 nM
- cytotoxic activity (OVCAR3): pronounced cytotoxic activities
- solubility [8]: greatly improved solubility
- early removal of mice ([4]; 0.570 mg/kg IP every 2 days): 13 day of treatment
- early removal of mice ([4]; 1.14 mg/kg IP every 2 days): 8 days of treatment
- tolerability ([4]; two higher dose levels, 0.570 and 1.14 mg/kg IP every 2 days): poorly tolerated
- tolerability ([4]; two lower dose levels, 0.114 and 0.285 mg/kg IP every 2 days, 14 days): well tolerated
